This passage reports IC50 and T/C results from ChEMBL document CHEMBL1125604, “Synthesis and antitumor evaluations of symmetrically and unsymmetrically substituted 1,4-bis[(aminoalkyl)amino]anthracene-9,10-diones and 1,4-bis[(aminoalkyl)amino]-5,8-dihydroxyanthracene-9,10-diones” (J Med Chem, 1991).

In brackets after ≈: the same amount, converted by molar mass. Where only a bound is given, the exact number is not on record here.

Assay [1] has as its system L1210. Kind of assay: The compound was tested for its antitumor activity against L1210 cells. The format is functional. Particulars: Mus musculus, read-out: ID50 (the source's name).
For assay [2], the system named is Mus musculus. Kind of assay: At 25 mg/kg dose CDF1 mice were injected ip on (1,5) days after tumor transplantation to evaluate mean survival time. The assay is classed as functional. The conditions noted are these: route intraperitoneal. The essentials: (§1)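 CDF1 mice were inoculated ip with 10^6 murine leukemia cells on day 0. Drug was given ip starting 24 h later, on the day schedule listed in each line. Mice were checked daily for toxicity and survival, and day of death was recorded over a 60-day study. The result is reported as mean survival time of treated mice divided by that of controls, ×100.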

In assay [3] the test system is Mus musculus. As to the kind of experiment: At 50 mg/kg dose CDF1 mice were injected ip on (1,5,9) days after tumor transplantation to evaluate mean survival time. The assay is classed as functional. Particulars: route intraperitoneal. In outline: as §1
For assay [4], the species on record is Homo sapiens. As to the kind of experiment: Inhibition of cellular growth was evaluated in vitro against human colon carcinoma LOVO. The format is functional, organism-based. In outline:
(§2)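 LOVO and LOVO/DOXO cells were grown at 37 °C under 5% CO2 in Ham's F12 with 20% fetal calf serum. They were plated at 2.5 × 10³ cells/dish and exposed continuously to drug for 144 h. Growth inhibition was read by MTT assay, and the ID50 (drug concentration giving 50% inhibition of growth versus control) was derived.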

The species named for assay [5] is Homo sapiens. As to the kind of experiment: Inhibition of cellular growth was evaluated in vitro against human colon carcinoma subline resistant to DOXO (LOVO/DOXO). The assay is classed as functional, organism-based. The essentials: as §2
For assay [6], the system named is Mus musculus. Kind of assay: At 12.5 mg/kg dose CDF1 mice were injected ip on (1,5,9) days after tumor transplantation to evaluate mean survival time. The assay is classed as functional. Particulars: route intraperitoneal. The essentials: as §1
The subject of assay [7] is Mus musculus. Kind of assay: At 6.25 mg/kg dose CDF1 mice were injected ip on (1,5,9) days after tumor transplantation to evaluate mean survival time. The format is functional. Particulars: route intraperitoneal. The essentials:
as §1

Assay [8] deals with Mus musculus. Kind of assay: At 25 mg/kg dose CDF1 mice were injected ip on (1,5,9) days after tumor transplantation to evaluate mean survival time. The assay is classed as functional. The conditions noted are these: route intraperitoneal. In outline:
as §1

For assay [9], the species on record is Homo sapiens. Kind of assay: Inhibition of cellular growth was evaluated in vitro against human colon carcinoma LOVO. The format is functional. The essentials:
as §2

Assay [10] has as its system Mus musculus. Kind of assay: At 12.5 mg/kg dose CDF1 mice were injected ip on (1) days after tumor transplantation to evaluate mean survival time. The format is functional. Particulars: route intraperitoneal. The essentials: as §1
Assay [11] relates to Mus musculus. Kind of assay: At 25 mg/kg dose CDF1 mice were injected ip on (1) days after tumor transplantation to evaluate mean survival time. The assay is classed as functional. The conditions noted are these: route intraperitoneal. In outline: as §1
The subject of assay [12] is Mus musculus. Kind of assay: At 50 mg/kg dose CDF1 mice were injected ip on 1 day after tumor transplantation to evaluate mean survival time. The assay is classed as functional. The conditions noted are these: route intraperitoneal. In outline:
as §1

Assay [13] concerns Mus musculus. Kind of assay: At 50 mg/kg dose CDF1 mice were injected ip on (1,5) days after tumor transplantation to evaluate mean survival time. The format is functional. The conditions noted are these: route intraperitoneal. The essentials: as §1
The test system of assay [14] is Mus musculus. Kind of assay: At 5 mg/kg dose CDF1 mice were injected ip on (1,5) days after tumor transplantation to evaluate mean survival time. The format is functional. The conditions noted are these: route intraperitoneal. The essentials: as §1

As usually defined, the T/C is the ratio of treated to control. In the case of `CN(C)CCNc1ccc(N(C)CCN(C)C)c2c1C(=O)c1ccccc1C2=O`, the IC50 in [1] was found to be 0.5 µg/mL (≈ 1.27 µM). For the same compound, the T/C was 108% in assay [2] and 127% in assay [3].

For the compound `O=C1c2c(O)ccc(O)c2C(=O)c2c(NCCNCCO)ccc(NCCNCCO)c21` [MITOXANTRONE], the results for the IC50 in assay [4] and in assay [5] were 0.0055 µg/mL (≈ 0.0124 µM) and 0.274 µg/mL (≈ 0.616 µM), respectively.

On to `COc1cccc2c1C(=O)c1c(O)c3c(c(O)c1C2=O)C[C@@](O)(C(=O)CO)C[C@@H]3O[C@H]1C[C@H](N)[C@H](O)[C@H](C)O1` [DOXORUBICIN], for which the IC50 in [4] came out at 0.0247 µg/mL (≈ 0.0454 µM); in assay [5], 3.84 µg/mL (≈ 7.07 µM).

Regarding `CN(C)CCNc1ccc(NCCNCCO)c2c1C(=O)c1c(O)ccc(O)c1C2=O`, the IC50 turned out to be 0.00017 µg/mL (≈ 0.000397 µM) in assay [1], 0.024 µg/mL (≈ 0.056 µM) in assay [5] and 1 ng/mL (≈ 0.00233 µM) in assay [9]. The T/C in assay [6] is reported as 187%; in assay [7] it was 188%; in assay [8], 244%.

As to `O=C1c2ccccc2C(=O)c2c(NCCNCCO)ccc(NCCNCCO)c21` [AMETANTRONE], the IC50 in assay [1] was 0.01 µg/mL (≈ 0.0242 µM); in assay [4] it was 0.283 µg/mL (≈ 0.685 µM); in assay [5], 44.8 µg/mL (≈ 109 µM). The results for the T/C in assay [6], in [3] and in assay [8] were 177%, 146% and 252%, respectively.

In the case of `CN(C)CCN(C)c1ccc(N(C)CCN(C)C)c2c1C(=O)c1ccccc1C2=O`, the IC50 in assay [1] came out at 4.6 µg/mL (≈ 11.3 µM). Besides, the values for the T/C in assay [10], in assay [11] and in assay [12] were 103%, 100% and 95%, respectively.

As to `CN(C)CCNc1ccc(NCCCCN)c2c1C(=O)c1ccccc1C2=O`, the IC50 in [1] was 0.0045 µg/mL (≈ 0.0118 µM). Moreover, the values for the T/C in [6], in assay [2] and in [13] were 113%, 111% and 64%, respectively.

Consider `NCCCCNc1ccc(NCCNCCO)c2c1C(=O)c1c(O)ccc(O)c1C2=O`, for which, in assay [1], the IC50 was found to be 0.0007 µg/mL (≈ 0.00163 µM). In assay [14], this compound registered a T/C of 138%.

In the case of `CN(C)CCNc1ccc(NCCNCCO)c2c1C(=O)c1ccccc1C2=O`, the IC50 in assay [1] stood at 0.0038 µg/mL (≈ 0.00958 µM). In addition, the figures for the T/C in [3] and in assay [8] were 145% and 148%, respectively.

As to `O=C1c2ccccc2C(=O)c2c(NC3CC3)ccc(NC3CC3)c21`, the IC50 in [1] is above 10 µg/mL. Moreover, the T/C was determined as 112% in assay [6], 100% in assay [7] and 107% in assay [8].

As to `CN(C)CCNc1ccc(NCCN)c2c1C(=O)c1ccccc1C2=O`, the IC50 in assay [1] turned out to be 0.03 µg/mL (≈ 0.0851 µM). Further, the T/C is 129% in [6], 180% in assay [3] and 150% in assay [8].
